The values below come from ChEMBL document CHEMBL4308843, “Identification of ABX-1431, a Selective Inhibitor of Monoacylglycerol Lipase and Clinical Candidate for Treatment of Neurological Disorders” (J Med Chem, 2018).

Calls of active or inactive are those of the source. The calls are words filed in the database; no cut-off is given here.

In data set [1] the target is T1, Monoacylglycerol lipase ABHD6 (Rattus norvegicus) (UniProt Q5XI64).
T1 sequence (whole entry): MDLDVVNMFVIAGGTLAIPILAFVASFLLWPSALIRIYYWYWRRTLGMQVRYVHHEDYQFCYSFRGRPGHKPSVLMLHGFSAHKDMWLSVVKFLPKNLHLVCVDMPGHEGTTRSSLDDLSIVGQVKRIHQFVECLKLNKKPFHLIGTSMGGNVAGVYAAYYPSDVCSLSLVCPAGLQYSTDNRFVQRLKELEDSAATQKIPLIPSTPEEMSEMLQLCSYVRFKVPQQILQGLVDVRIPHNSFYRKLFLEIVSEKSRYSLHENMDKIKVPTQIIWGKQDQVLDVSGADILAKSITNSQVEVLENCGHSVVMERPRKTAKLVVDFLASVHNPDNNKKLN
Nature of the data set: Inhibition of ABHD6 in rat brain membrane homogenates at 0.001 to 10 uM preincubated for 30 mins followed by FP-Rh addition after 30 mins by gel-based ABPP assay. The class given is cell membranes.

The nature of data set [2]: Intrinsic clearance in human liver microsomes. The class given is ADME, Microsome. Conditions: read-out: CLH. A general note: Liver microsomes are a subcellular fraction often used to study metabolism.
The test system of data set [3] is Mus musculus. Nature of the data set: In vivo inhibition of ABHD6 in ICR mouse brain at 25 mg/kg, po measured at 4 hrs post dose in presence of FP-Rh probe by gel-based ABPP assay. Format: functional, organism-based.
The next data set concerns Rattus norvegicus. Nature of the data set: Antinociceptive activity in Sprague-Dawley rat assessed as reduction in formalin-evoked paw licking duration at 3 mg/kg, po administered 4 hrs prior to formalin challenge and measured between 0 to 15 mins post formalin challenge. The class given is functional, organism-based.
The species named for a further data set is Canis lupus familiaris. Nature of the data set: Inhibition of MGLL in dog brain membrane homogenates at 0.001 to 10 uM preincubated for 30 mins followed by FP-Rh addition after 30 mins by gel-based ABPP assay. Format: cell membranes. The method, boiled down: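 Brain membrane homogenates (1 mg/mL protein) were preincubated with 0.001-10 µM inhibitor or DMSO for 30 min at 37°C, then labelled with 1 µM FP-Rh for 30 min at 25°C. Reactions were quenched in SDS-PAGE loading buffer, run on 10% gels and scanned in-gel. MGLL band intensities were normalised to DMSO (100%).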

Data set [4] deals with Mus musculus. Nature of the data set: In vivo inhibition of MGLL in po dosed ICR mouse brain assessed as increase in 2-AG measured at 4 hrs post dose by LC-MS/MS analysis. Format: functional, organism-based. The method, boiled down: (§1)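 Male ICR mice, 6–12 weeks old, single oral gavage 0.5–32 mg/kg in PEG400:ethanol:PBS (7/2/1), 5 mL/kg, n = 3. Killed at 4 h; one brain hemisphere for gel-based ABPP with FP-Rh (MGLL band quantified), the other for 2-AG by LC-MS/MS.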

A further data set concerns the target Cytochrome P450 3A5 (Homo sapiens, UniProt P20815). Nature of the data set: Inhibition of recombinant human CYP3A5. Format: ADME.
In data set [5] the target is T2, Platelet-activating factor acetylhydrolase (Homo sapiens, UniProt Q13093).
T2 sequence (Q13093 whole entry): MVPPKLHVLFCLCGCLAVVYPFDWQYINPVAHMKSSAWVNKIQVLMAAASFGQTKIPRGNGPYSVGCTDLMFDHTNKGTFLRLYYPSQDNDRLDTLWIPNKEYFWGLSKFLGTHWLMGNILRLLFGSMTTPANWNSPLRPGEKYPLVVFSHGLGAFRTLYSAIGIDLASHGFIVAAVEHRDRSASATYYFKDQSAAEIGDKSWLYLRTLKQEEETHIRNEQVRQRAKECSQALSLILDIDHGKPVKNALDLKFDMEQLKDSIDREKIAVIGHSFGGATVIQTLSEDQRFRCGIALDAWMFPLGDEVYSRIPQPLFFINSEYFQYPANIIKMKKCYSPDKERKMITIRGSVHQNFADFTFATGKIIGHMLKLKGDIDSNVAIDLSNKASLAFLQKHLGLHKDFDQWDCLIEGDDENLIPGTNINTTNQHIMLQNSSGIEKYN
Nature of the data set: Inhibition of PLA2G7 derived from human PC3 cell lysates preincubated for 30 mins followed by JW912 addition after 30 mins by gel-based ABPP assay. The class given is subcellular, Lysate.

A short description of data set [6]: Cmax in Beagle dog at 1 mg/kg, po by LC-MS analysis. Conditions: in vivo.
Another data set addresses Cytochrome P450 2D6 (Homo sapiens, UniProt P10635). Nature of the data set: Inhibition of recombinant human CYP2D6. The class given is ADME.
The test system of data set [7] is Mus musculus. Nature of the data set: In vivo inhibition of MGLL in po dosed ICR mouse brain measured 4 hrs post dose in presence of FP-Rh probe by gel-based ABPP assay. Format: functional. The method, boiled down: as §1
Data set [8] can be described thus: Clearance in Sprague-Dawley rat at 1 mg/kg, iv or 5 mg/kg, po by LC-MS analysis. Format: ADME, organism-based. The following applies: in vivo. An outline of the steps:
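Rats (n = 3 per route) were dosed at 1 mg/kg iv (70% PEG400 in HPBCD/saline) or 5 mg/kg po (70% PEG400 in 0.5% CMC/saline), fasted overnight to 4 h post-dose. Jugular-catheter blood (~100 µL) was sampled to 24 h into 400 µL acetonitrile to stop esterases. Samples were quantified by HPLC-MS/MS, with noncompartmental analysis.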

Cytochrome P450 3A5, sequence (P20815 whole entry): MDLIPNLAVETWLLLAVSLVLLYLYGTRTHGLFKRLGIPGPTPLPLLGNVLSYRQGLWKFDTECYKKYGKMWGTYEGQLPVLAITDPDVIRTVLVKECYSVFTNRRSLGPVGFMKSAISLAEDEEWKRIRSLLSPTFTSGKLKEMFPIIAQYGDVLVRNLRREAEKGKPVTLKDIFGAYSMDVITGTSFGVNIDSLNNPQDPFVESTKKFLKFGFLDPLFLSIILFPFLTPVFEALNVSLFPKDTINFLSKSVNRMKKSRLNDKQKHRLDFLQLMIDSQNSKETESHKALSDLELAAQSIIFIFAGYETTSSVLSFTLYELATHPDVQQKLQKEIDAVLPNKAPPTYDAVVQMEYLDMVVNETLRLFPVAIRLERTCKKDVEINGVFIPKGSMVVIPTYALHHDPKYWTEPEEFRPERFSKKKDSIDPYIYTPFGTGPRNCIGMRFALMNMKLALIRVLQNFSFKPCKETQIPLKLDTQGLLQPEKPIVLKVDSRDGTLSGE
Cytochrome P450 2D6, sequence (P10635 whole entry): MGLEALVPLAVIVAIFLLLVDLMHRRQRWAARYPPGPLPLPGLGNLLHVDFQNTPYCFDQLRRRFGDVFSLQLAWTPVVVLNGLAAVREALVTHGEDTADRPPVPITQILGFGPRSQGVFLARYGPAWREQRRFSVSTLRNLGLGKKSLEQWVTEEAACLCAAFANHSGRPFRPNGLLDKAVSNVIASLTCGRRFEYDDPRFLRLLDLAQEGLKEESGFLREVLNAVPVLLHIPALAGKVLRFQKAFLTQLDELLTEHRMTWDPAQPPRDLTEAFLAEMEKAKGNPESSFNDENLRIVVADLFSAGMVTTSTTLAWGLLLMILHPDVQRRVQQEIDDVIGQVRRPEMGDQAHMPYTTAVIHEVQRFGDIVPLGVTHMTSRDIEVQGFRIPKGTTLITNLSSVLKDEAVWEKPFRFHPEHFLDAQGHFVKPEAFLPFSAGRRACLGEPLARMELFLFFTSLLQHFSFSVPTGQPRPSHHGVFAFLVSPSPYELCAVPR

One may read the IC50 as the concentration that gives 50% inhibition. In general, Cmax refers to the maximum level reached in the sampled fluid or tissue. As a reminder, the ED50 is the dose that gives a 50% effect, or the effect in half of the subjects. As to `O=C(OC(C(F)(F)F)C(F)(F)F)N1CCN(Cc2ccc(C(F)(F)F)cc2N2CCCC2)CC1` [ELCUBRAGISTAT], the inhibition entry (in data set [1]; in the data set on Mus musculus [3]; in the data set filed under Canis lupus familiaris) was “Active” in each case. In [2], the microsomal CLint was 19 µL/min/mg. Also, the result in the data set with Rattus norvegicus was Active. The inhibition entry in the data set with Mus musculus [4] and in the data set on Mus musculus [7] was “Dose-dependent effect” throughout. In addition, the IC50 on Cytochrome P450 3A5 is greater than 50 µM; in data set [5], greater than 10 µM; on Cytochrome P450 2D6, 6.5 µM. Moreover, in data set [6], the highest level (Cmax) was 777 nM. Also, the ED50 with Mus musculus [7] was 1.4 mg/kg. Further, in [8], the clearance worked out at 14.7 mL/min/kg.
